Here are results for five molecules from ChEMBL document CHEMBL1125082, “Synthesis and antimalarial activity of (+)-deoxoartemisinin” (J Med Chem, 1990).

In brackets after ≈: the same amount, converted by molar mass.

The test system of experiment [1] is Plasmodium falciparum. Description: In vitro antimalarial activity against mefloquine-resistant Plasmodium falciparum D6 (Sierra Leone). It is filed as functional, organism-based. Summed up:
(§1)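 Semiautomated microdilution over a 64-fold dilution range, with DMSO stock diluted in medium with 10% plasma. Parasites at 0.5% parasitemia and 1.5% hematocrit, 37°C under 5% O2/5% CO2/90% N2 for 24 h. Tritiated hypoxanthine added for a further 18–20 h and incorporation read by scintillation. IC50 from nonlinear regression of concentration–response curves.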

Experiment [2] concerns Plasmodium falciparum. Nature of the experiment: In vitro antimalarial activity against chloroquine-resistant Plasmodium falciparum W2 (Indochina). It is filed as functional, organism-based. The procedure, abridged:
as §1

The subject of experiment [3] is Plasmodium berghei. Nature of the experiment: Antimalarial activity against Plasmodium berghei infected mice (Mus musculus) at 160 mg/kg dose; n=5. Format: functional. Summed up:
(§2)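 Mice infected intraperitoneally on day 0 with 5.98×10^5 P. berghei-parasitized cells. A single subcutaneous dose in peanut oil was given on day 3, at 640, 320, 160, 80, 40 or 20 mg/kg. Blood films were taken on day 6, then every 7 days to day 60. Mice surviving 60 days counted as cured. Activity meant survival over twice that of infected untreated controls.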

Experiment [4] deals with Plasmodium berghei. Nature of the experiment: Antimalarial activity against Plasmodium berghei infected mice (Mus musculus) at 20 mg/kg dose; n=5. It is filed as functional. Summed up: as §2
In experiment [5] the test system is Plasmodium berghei. Nature of the experiment: Antimalarial activity against Plasmodium berghei infected mice (Mus musculus) at 320 mg/kg dose; n=5. It is filed as functional. Summed up: as §2
Experiment [6] relates to Plasmodium berghei. Nature of the experiment: Antimalarial activity against Plasmodium berghei infected mice (Mus musculus) at 40 mg/kg dose; n=5. Format: functional. Summed up:
as §2

Experiment [7] concerns Plasmodium berghei. Description: Antimalarial activity against Plasmodium berghei infected mice (Mus musculus) at 80 mg/kg dose;n=5. It is filed as functional. The procedure, abridged: as §2
Experiment [8] deals with Plasmodium berghei. Description: Antimalarial activity against Plasmodium berghei infected mice (Mus musculus) at 640 mg/kg dose; n=5. It is filed as functional. Summed up:
as §2

The subject of experiment [9] is Plasmodium berghei. Description: Antimalarial activity against Plasmodium berghei infected mice (Mus musculus) at 320 mg/kg dose; active in 2 of 5. Format: functional. Summed up:
as §2

In experiment [10] the test system is Plasmodium berghei. Description: Antimalarial activity against Plasmodium berghei infected mice (Mus musculus) at 160 mg/kg dose; active in 2 of 5. Format: functional. Summed up: as §2

On to `C[C@@H]1CC[C@H]2[C@@H](C)C(=O)O[C@@H]3O[C@@]4(C)CC[C@@H]1[C@]32OO4` [ARTEMISININ], for which the IC50 in [1] came to 2.33 ng/mL (≈ 8.25 nM); in experiment [2], 1.21 ng/mL (≈ 4.29 nM). Also, the “No. of mice cured” value was found to be 0 in [3]; 0 in experiment [4]; 0 in [5]; 0 in experiment [6]; 0 in experiment [7]; 5 in experiment [8].
As to `C[C@@H]1CC[C@H]2[C@@H](C)CO[C@@H]3OC4(C)CC[C@@H]1[C@]32OO4` (single isomer, unassigned) [DEOXOARTEMISININ], the concentration for half-maximal inhibition (IC50) in [1] was 0.58 ng/mL (≈ 2.16 nM); in experiment [2] it was 0.15 ng/mL (≈ 0.559 nM). Besides, the “No. of mice cured” value was found to be 2 in experiment [9]; 0 in experiment [10]; 0 in [4]; 0 in [6]; 0 in [7]; 5 in experiment [8].
As to `CCO[C@H]1O[C@@H]2O[C@@]3(C)CC[C@H]4[C@H](C)CC[C@@H]([C@H]1C)[C@@]24OO3` [ARTEMOTIL], the IC50 in experiment [1] is 0.87 ng/mL (≈ 2.78 nM); in experiment [2], 0.16 ng/mL (≈ 0.512 nM).
Consider `C[C@@H]1CC[C@H]2[C@@H](C)C(O)O[C@@H]3OC4(C)CC[C@@H]1[C@]32OO4` (single isomer, unassigned), for which the IC50 in experiment [1] came out at 0.11 ng/mL (≈ 0.387 nM); in experiment [2] it was 0.04 ng/mL (≈ 0.141 nM).
Turning to `C[C@@H]1CC[C@H]2[C@@H](C)CO[C@@H]3OC4(C)CC[C@@H]1[C@]32O4` (single isomer, unassigned), the IC50 in experiment [1] and in [2] was 250 ng/mL (≈ 991 nM) in each case.

One may read the IC50 as the midpoint of a concentration-inhibition curve. The low end stands for higher potency, the high end for lower potency.
